Tests used:
Type in all cases: functional
[1] = organism: Oryctolagus cuniculus; experiment: Tested for the concentration that cause 50% inhibition of the maximum aggregation with rabbit platelet-rich plasma induced by 2.5 x 10 E -6 M of U-46619
Summary of the method: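 Rabbit blood drawn from carotid artery into 3.18% trisodium citrate (1/10 volume). PRP from 300 g spin for 15 min; PPP from 1000g spin for 20 min, used as 100% transmission reference. PRP warmed 2 min at 37 °C, compound or vehicle added, 2 min later 2.5×10^-6 M U-46619. Turbidimetric (Born) aggregometry; IC50 as 50% inhibition of maximum aggregation.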

[2] = organism: Oryctolagus cuniculus; experiment: Tested for the concentration that causes 50% relaxation when contraction in rabbit aorta was induced by 3 x 10 E -8 M of U-46619.
Summary of the method: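 Rabbit thoracic aorta strips held at 37 °C in oxygenated (95% O2/5% CO2) bicarbonate salt solution with dextrose, resting tension 1.5 g, equilibrated 1 h. Isometric tension recorded via force transducer. Once contraction to 3×10^-8 M U-46619 plateaued, compound added cumulatively. Concentration giving 50% relaxation of maximal U-46619-induced tension change obtained by regression of concentration–relaxation curve.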

[3] = Selectivity index is the […] between the IC50 values in the aggregation and contraction assays
Summary of the method: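 Index for τ-receptor computed as […] between IC50 in rabbit PRP aggregation (2.5×10^-6 M U-46619) and IC50 for relaxing rabbit aorta contracted by 3×10^-8 M U-46619.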

| SMILES | IC50 [1] [µM] | IC50 [2] [nM] | Selectivity index [3] |
| --- | --- | --- | --- |
| CC(C)c1ccc2c(CCCCNS(=O)(=O)c3ccc(Cl)cc3)cc(S(=O)(=O)O)c-2cc1 | 8.7 | 23 | 378 |
| CC(C)c1ccc2c(CCCCNS(=O)(=O)c3ccccc3)cc(CC(=O)O)c-2cc1 | > 100 | 3000 | > 33 |
| CC(C)c1ccc2c(CCCCNS(=O)(=O)c3ccccc3)cc(S(=O)(=O)O)c-2cc1 | > 100 | 1100 | > 91 |
| O=C(O)COc1ccc(CCNS(=O)(=O)c2ccccc2)cc1 [SULOTROBAN] | 7.1 | 1300 | 5 |
| CC(C)c1ccc2c(CCCCNS(=O)(=O)c3ccccc3)cc(C(=O)O)c-2cc1 | > 100 | 1600 | > 63 |
| COc1ccc(S(=O)(=O)NCCCCc2cc(C(=O)O)c3ccc(C(C)C)ccc2-3)cc1 | > 100 | 430 | > 233 |
| CC(C)c1ccc2c(CCCCCNS(=O)(=O)c3ccccc3)cc(C(=O)O)c-2cc1 | > 100 | 3400 | > 29 |
| CC(C)c1ccc2c(/C=C/C(=O)O)cc(CCCCNS(=O)(=O)c3ccccc3)c-2cc1 | > 100 | 16000 | > 6 |
| COc1ccc(S(=O)(=O)NCCCCc2cc(S(=O)(=O)O)c3ccc(C(C)C)ccc2-3)cc1 | 64 | 97 | 660 |
| CC(C)c1ccc2c(CCCNS(=O)(=O)c3ccccc3)cc(C(=O)O)c-2cc1 | > 100 | 14000 | > 7 |
| CC(C)c1ccc2c(CCNS(=O)(=O)c3ccccc3)cc(C(=O)O)c-2cc1 | > 100 | 14000 | > 7 |
| CC(C)c1ccc2c(CCCCNS(=O)(=O)c3ccc(Cl)cc3)cc(C(=O)O)c-2cc1 | > 100 | 150 | > 667 |

— ChEMBL document CHEMBL1124891, “Azulene derivatives: new non-prostanoid thromboxane A2 receptor antagonists” (J Med Chem, 1990)
